Source: ChEMBL document CHEMBL4270592, “8-Aryl-6-chloro-3-nitro-2-(phenylsulfonylmethyl)imidazo[1,2-a]pyridines as potent antitrypanosomatid molecules bioactivated by type 1 nitroreductases” (Eur J Med Chem, 2018)

What was measured:
[1] = Electrochemical behavior of the compound assessed as redox potential corrected toward normal hydrogen electrode by cyclic voltammetry; assay type: physicochemical
Leishmania infantum = assay: Antileishmanial activity against axenic amastigote stage of Leishmania infantum assessed as inhibition of parasite metabolic activity after 48 hrs by luciferase reporter gene based luminescence assay; assay type: functional, organism-based
How it was run: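 L. infantum promastigotes in log phase switched to RPMI 1640 pH 5.4 for 24 h at 24 °C, then 24 h at 37 °C to give axenic amastigotes. Seeded at 2.106 parasites/mL with compounds in DMSO (final <0.5% v/v), in duplicate, 48 h at 37 °C. Wells checked for precipitate, luciferase luminescence read, IC50 by non-linear regression as mean.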

[2] = Selectivity index, ratio of CC50 for human HepG2 cells to IC50 for axenic amastigote stage of Leishmania infantum; assay type: toxicity; details: read-out: Ratio CC50/IC50
HepG2 = assay: Cytotoxicity against human HepG2 cells assessed as reduction in cell viability after 72 hrs by MTT assay; assay type: cell-based; details: hepg2, 72 h
How it was run: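 HepG2 cells in RPMI with 10% FCS, L-glutamine and penicillin/streptomycin, 37 °C, 6% CO2. After 24 h, compounds in DMSO (final <0.5% v/v) added for 72 h, in duplicate. Precipitate checked, MTT (0.5 mg/mL) 2 h, formazan dissolved in DMSO, A570 with 630 nm reference. Viability as % of untreated control; CC50 from dose-response curve; doxorubicin positive control.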

[3] = test system: Trypanosoma brucei brucei; assay: Antitrypanosomal activity against trypomastigote stage of Trypanosoma brucei brucei AnTat 1.9 assessed as decrease in parasite viability after 69 hrs by Alamar blue assay; assay type: functional, organism-based; details: AnTat 1.9, 69 h
How it was run: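 AnTat 1.9 in MEM with Earle's salts plus 0.5 mM mercaptoethanol, 1.5 mM L-cysteine, 0.05 mM bathocuproine sulfate and 20% heat-inactivated horse serum, 37 °C, 5% CO2. Seeded 2000 parasites/100 µL with compounds in DMSO, in duplicate, 69 h, then Alamar Blue for 5 h.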

[4] = Selectivity index, ratio of CC50 for human HepG2 cells to IC50 for trypomastigote stage of Trypanosoma brucei brucei AnTat 1.9; assay type: toxicity; details: read-out: Ratio CC50/IC50
THP-1 = assay: (§1) Cytotoxicity against human THP1 cells assessed as reduction in cell viability after 72 hrs by MTT assay; assay type: cell-based; details: thp-1, 72 h
How it was run: (§2)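 THP1 cells in complete RPMI with PMA (final 50 ng/mL) at 10⁶ cells/mL, differentiated 48 h. Compounds in DMSO (final <0.5% v/v) then added for 72 h at 37 °C. MTT (0.5 mg/mL in FCS-free medium) 2 h, formazan dissolved in DMSO, A570 with 630 nm reference. Viability as % of untreated control; CC50 from dose-response curve; doxorubicin positive control.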

[5] = as §1; assay type: cell-based, THP-1; details: THP1 cells; how it was run: as §2
Leishmania donovani [6] = assay: Antileishmanial activity against promastigote stage of Leishmania donovani MHOM/IN/00/DEVI assessed as inhibition of parasite metabolic activity after 72 hrs by MTT assay; assay type: functional, organism-based
How it was run: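 MHOM/IN/00/DEVI log-phase promastigotes in Schneider's medium with 20% FCS, 2 mM L-glutamine and antibiotics. Seeded at 10⁶ parasites/mL with compounds in DMSO (final <0.5% v/v), in duplicate, 72 h at 27 °C. MTT added for 4 h, stopped with 50% isopropanol–10% SDS, A570 read. IC50 by nonlinear regression, mean of three independent experiments.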

[7] = test system: Trypanosoma brucei brucei; assay: Selectivity ratio of IC50 for wild type bloodstream form of Trypanosoma brucei brucei S427 to substrate activity at recombinant type-1 nitroreductase in bloodstream form of Trypanosoma brucei brucei S427
How it was run: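 Bloodstream-form single-marker S427 grown at 37 °C in HMI9-T with 2.5 µg/mL G418. The NTR1-overexpressing line was also given 2.5 µg/mL phleomycin and induced with 1 µg/mL tetracycline 48 h before assay. Triplicate cultures seeded at 1×10^5 cells/mL with inhibitor; cell densities determined after 72 h to give EC50 for wild-type and NTR1 lines.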

[8] = test system: Trypanosoma brucei brucei; assay: […] activity against wild type bloodstream form of Trypanosoma brucei brucei S427 after 72 hrs; assay type: functional, organism-based; details: S427, 72 h
How it was run: (§3)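 Bloodstream-form T. brucei single marker S427 (T7RPOL TETR NEO) cultured at 37 °C in HMI9-T with 2.5 µg/mL G418. NTR1-overexpressing line kept in 2.5 µg/mL phleomycin and induced with 1 µg/mL tetracycline 48 h before the assay. Triplicate cultures seeded at 1×10^5 cells/mL with inhibitor; cell densities counted after 72 h to give EC50.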

[9] = Selectivity index, ratio of CC50 for human HepG2 cells to IC50 for intramacrophage amastigote stage of Leishmania donovani infected in human THP1 cells; assay type: toxicity, cell-based; details: read-out: Ratio CC50/IC50
Leishmania donovani [10] = assay: Antileishmanial activity against intramacrophage amastigote stage of Leishmania donovani infected in human THP1 cells after 120 hrs by Giemsa staining based microscopy; assay type: functional, organism-based; details: THP-1, 120 h
How it was run: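 THP-1 cells differentiated with PMA (final 50 ng/mL) for 48 h at 37 °C, 6% CO2. Infected 10:1 with L. donovani promastigotes acidified 24 h at 27 °C in Schneider 20% FCS pH 5.4. After 24 h, compounds added in duplicate (DMSO <0.5% v/v) for 120 h.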

[11] = Selectivity index, ratio of CC50 for human HepG2 cells to IC50 for promastigote stage of Leishmania donovani MHOM/IN/00/DEVI; assay type: toxicity; details: read-out: Ratio CC50/IC50
[12] = Substrate activity at recombinant type-1 nitroreductase in bloodstream form of Trypanosoma brucei brucei S427 assessed as inhibition of parasite growth after 72 hrs; how it was run: as §3
[13] = Substrate activity at recombinant nitroreductase 2 in promastigote stage of Leishmania donovani MHOM/SD/62/1S-CL2D LdBOB assessed as inhibition of parasite growth after 72 hrs by resazurin dye based assay
How it was run: (§4)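 Clonal L. donovani LdBOB promastigotes grown at 26 °C in modified M199. NTR1 and NTR2 overexpressers kept in nourseothricin 100 µg/mL. Triplicate 10 mL cultures seeded at 5×10^4 parasites/mL with drug for 72 h. Aliquots received 50 µM resazurin, read by fluorescence (ex 528/em 590 nm) after 4 h. Background-corrected 2-parameter fit gave EC50; at least two repeats, mean ± SD.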

Leishmania donovani [14] = assay: Antileishmanial activity against wild type promastigote stage of Leishmania donovani MHOM/SD/62/1S-CL2D LdBOB after 72 hrs by resazurin dye based assay; assay type: functional, organism-based; how it was run: as §4
[15] = Substrate activity at recombinant type-1 nitroreductase in promastigote stage of Leishmania donovani MHOM/SD/62/1S-CL2D LdBOB assessed as inhibition of parasite growth after 72 hrs by resazurin dye based assay; how it was run: as §4

SMILES	IC50 (Leishmania infantum) [nM]	selectivity ratio [2]	CC50 (HepG2) [µM]	IC50 [3] [nM]	selectivity ratio [4]	further results
O=[N+]([O-])c1c(CS(=O)(=O)c2ccccc2)nc2c(Br)cc(Cl)cn12						Activity [1]: -0.65 V
O=[N+]([O-])c1c(CS(=O)(=O)c2ccccc2)nc2c(-c3ccc(O)cc3)cc(Cl)cn12	3000	> 4.2	> 12.5	410	> 30.5	
O=[N+]([O-])c1c(CS(=O)(=O)c2ccccc2)nc2c(-c3cccnc3)cc(Cl)cn12	2000	> 15.7	> 31.3	230	> 136	
CCCCCCCCCCCCCCCCOP(=O)([O-])OCC[N+](C)(C)C [MILTEFOSINE]						CC50 (THP-1): > 40 µM
C[C@@H]1[C@H](O)[C@@H](C)/C=C/C=C/C=C/C=C/C=C/C=C/C=C/[C@H](O[C@@H]2O[C@H](C)[C@@H](O)[C@H](N)[C@@H]2O)C[C@@H]2O[C@](O)(C[C@@H](O)C[C@@H](O)[C@H](O)CC[C@@H](O)C[C@@H](O)CC(=O)O[C@H]1C)C[C@H](O)[C@H]2C(=O)O [AMPHOTERICIN B]						CC50 at 72 h [5]: > 62.5 µM; IC50 (Leishmania donovani [6]): 70 nM
COc1ccc(-c2cc(Cl)cn3c([N+](=O)[O-])c(CS(=O)(=O)c4ccccc4)nc23)cc1			> 3.9			
O=[N+]([O-])c1c(CS(=O)(=O)c2ccccc2)nc2c(-c3cccs3)cc(Cl)cn12			> 3.9			
Cc1ccc(C(=O)Nc2ccc(S(=O)(=O)O)c3cc(S(=O)(=O)O)cc(S(=O)(=O)O)c23)cc1NC(=O)c1cccc(NC(=O)Nc2cccc(C(=O)Nc3cc(C(=O)Nc4ccc(S(=O)(=O)O)c5cc(S(=O)(=O)O)cc(S(=O)(=O)O)c45)ccc3C)c2)c1 [SURAMIN]			> 100			
COc1cccc2c1C(=O)c1c(O)c3c(c(O)c1C2=O)C[C@@](O)(C(=O)CO)C[C@@H]3O[C@H]1C[C@H](N)[C@H](O)[C@H](C)O1 [DOXORUBICIN]						CC50 (THP-1): 1.4 µM
N#Cc1ccc(-c2cc(Cl)cn3c([N+](=O)[O-])c(CS(=O)(=O)c4ccccc4)nc23)cc1			> 3.9			
O=[N+]([O-])c1c(CS(=O)(=O)c2ccccc2)nc2c(-c3cccc(F)c3)cc(Cl)cn12	1700	> 7.4	> 12.5	200	> 62.5	
O=[N+]([O-])c1c(CS(=O)(=O)c2ccccc2)nc2c(-c3cccc(C(F)(F)F)c3)cc(Cl)cn12	1100	> 11.4	> 12.5	40	> 312	Activity [1]: -0.67 V; Ratio IC50 [7]: 2; IC50 [8]: 90 nM
CSc1ccc(OCc2ncc([N+](=O)[O-])n2C)cc1 [FEXINIDAZOLE]		> 58.8	> 200	600	> 333	CC50 at 72 h [5]: 3.6 µM; Activity [1]: -0.83 V; selectivity ratio [9]: > 50; IC50 (Leishmania donovani [10]): > 50 µM; IC50 (Leishmania donovani [6]): 1200 nM; selectivity ratio [11]: > 167
NCCC[C@](N)(C(=O)O)C(F)F [EFLORNITHINE, (S)-]			> 100	13300	> 7.5	
O=[N+]([O-])c1c(CS(=O)(=O)c2ccccc2)nc2c(-c3ccccc3C(F)(F)F)cc(Cl)cn12	1600	14.2	22.7	70	324	
O=[N+]([O-])c1c(CS(=O)(=O)c2ccccc2)nc2c(-c3ccco3)cc(Cl)cn12			> 3.9			
O=[N+]([O-])c1c(CS(=O)(=O)c2ccccc2)nc2c(-c3ccccc3F)cc(Cl)cn12			> 3.9			
CC1CS(=O)(=O)CCN1/N=C/c1ccc([N+](=O)[O-])o1 (stereo not given) [NIFURTIMOX]						IC50 [8]: 1870 nM; IC50 [12]: 600 nM
O=[N+]([O-])c1c(CS(=O)(=O)c2ccccc2)nc2c(-c3ccc(CO)cc3)cc(Cl)cn12	1500	8.7	13.1	90	146	
O=Cc1ccc(-c2cc(Cl)cn3c([N+](=O)[O-])c(CS(=O)(=O)c4ccccc4)nc23)cc1	3800	> 8.2	> 31.2	80	> 390	
O=[N+]([O-])c1c(CS(=O)(=O)c2ccccc2)nc2c(-c3ccc(C(F)(F)F)cc3)cc(Cl)cn12			> 3.9			
O=[N+]([O-])c1c(CS(=O)(=O)c2ccccc2)nc2c(Br)cc(Br)cn12	4400	> 7.1	> 31	2900	> 10.7	CC50 (THP-1): > 25 µM; Activity [1]: -0.59 V; selectivity ratio [9]: > 5.6; IC50 (Leishmania donovani [10]): 5.5 µM; IC50 [13]: 3000 nM; selectivity ratio [11]: > 17.2; IC50 (Leishmania donovani [14]): 1900 nM; IC50 [15]: 70 nM
O=[N+]([O-])c1c(CS(=O)(=O)c2ccccc2)nc2c(-c3ccccc3)cc(Cl)cn12	1600	> 10	> 15.6	610	> 25.6	Activity [1]: -0.69 V
O=[N+]([O-])c1c(CS(=O)(=O)c2ccccc2)nc2c(-c3ccc(F)cc3F)cc(Cl)cn12			> 7.8			
O=[N+]([O-])c1c(CS(=O)(=O)c2ccccc2)nc2c(-c3ccc(Cl)cc3)cc(Cl)cn12			> 3.9			
CCN(CC)c1ccc(-c2cc(Cl)cn3c([N+](=O)[O-])c(CS(=O)(=O)c4ccccc4)nc23)cc1	2500	> 6.2	> 15.6	430	> 36.3	
O=[N+]([O-])c1c(CS(=O)(=O)c2ccccc2)nc2c(-c3ccccc3CO)cc(Cl)cn12	> 10000	< 8.8	88	160	550	Activity [1]: -0.7 V; Ratio IC50 [7]: 2; IC50 [8]: 390 nM; IC50 [12]: 190 nM
O=[N+]([O-])c1c(CS(=O)(=O)c2ccccc2)nc2c(-c3ccc(F)cc3)cc(Cl)cn12	1300	> 12	> 15.6	310	> 50.3	
